These results are taken from paper PMC3243785 (Chemical research in toxicology, 2011).

Molecules are shown by their SMILES. ≈ marks a conversion by molar mass, not a printed value. Read-outs that look alike come from different tables or passages of the source.

By solubility is commonly meant the concentration that dissolves in the medium under given conditions. Low values mean little dissolved substance, high ones much dissolved substance.

Data set [1] relates to hepatic microsomes from PB-, DEX- or VEH-treated rats (P450 enzymes). It counts as in vitro ADME, rat. The following applies: for Metabolite identified by GC/MS (major/minor): large scale experiment; for Metabolite formation, Percent of ΣOH-PCB: 37°C; for Percent of PCB 136 metabolized to the metabolite: microsomes from PB-, DEX- or VEH-treated rats; for Percent of PCB 136 metabolized to the metabolite / Percent of PCB 136 converted to the metabolite: 50 μM PCB 136; for Formation of metabolite relative to microsomes from VEH-treated rats: 2 min incubation.

The test system of another data set is rat recombinant P450 2B1. Particulars: cited from earlier work.
Data set [2] relates to hepatic microsomes from PB-, DEX- or VEH-treated rats (P450 enzymes). Description: Enantioselective gas chromatography. It counts as in vitro ADME, rat. The following applies: for Enantiomeric fraction (EF), range over time course: 50 μM PCB 136.
The test system of data set [3] is Ryanodine receptors (RyRs). Particulars: cited from earlier work.
Another data set has as its system P450 3A. In words: BQ activity of hepatic microsomes from inducer-treated rats. It counts as biochemical, rat. Particulars: intraperitoneal inducer treatment of male Sprague-Dawley rats, relative to VEH.
Another data set has as its system P450 2B enzymes. In words: BROD activity of hepatic microsomes from inducer-treated rats. It counts as biochemical, rat. Particulars: intraperitoneal inducer treatment of male Sprague-Dawley rats, relative to VEH.
Data set [4] can be described thus: Aqueous solubility of PCB 136 in incubation buffer by light scattering. Particulars: phosphate buffer (incubation buffer), pH 7.4. It counts as physicochemical. Put shortly: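 Test compound dissolved in DMSO was added to 0.1 M phosphate buffer containing 3 mM MgCl2. Light scattering was read at 37 °C in a Peltier-controlled luminescence spectrophotometer, with excitation and emission both at 400 nm and 5 nm slits. Integration time was 5 s, with 5 min pre-recording followed by 5 min recording.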

The mark [5] stands for this setting: microsomes from PB-treated rats.
Setting [6] is: microsomes from DEX-treated rats, 5 μM PCB 136, 5 min.
The mark [7] stands for this setting: microsomes from PB-treated rats, 5 μM PCB 136, 5 min.
[8] abbreviates: microsomes from VEH-treated rats, 5 μM PCB 136, 5 min.
Where [9] appears, read: all incubations with 5 μM PCB 136.
Where [10] appears, read: all three microsomal preparations.
The mark [11] stands for this setting: microsomes from PB-treated rats, 50 μM PCB 136, 5 min.
[12] abbreviates: microsomes from DEX-treated rats.

As to `Oc1c(O)c(Cl)c(-c2c(Cl)ccc(Cl)c2Cl)c(Cl)c1Cl` [4,5-diOH-PCB 136, 2,2',3,3',6,6'-hexachlorobiphenyl-4,5-diol], the “Metabolite identified by GC/MS (major/minor)” value in data set [1] (setting [5]) is reported as “minor metabolites”. Moreover, the “Metabolite formation, Percent of ΣOH-PCB” value is reported as 3% in data set [1] (setting [6]); 22% in data set [1] (setting [7]); 2% in data set [1] (setting [8]); 1% in data set [1] (microsomes from VEH-treated rats, 50 μM PCB 136, 5 min). Moreover, in data set [1], the “Percent of PCB 136 metabolized to the metabolite” value is recorded as less than 0.1%.

On to `Oc1cc(Cl)c(-c2c(Cl)ccc(Cl)c2Cl)c(Cl)c1Cl` [4-OH-PCB 136, 2,2',3,3',6,6'-hexachlorobiphenyl-4-ol], for which the “Formation of metabolite by rat recombinant P450 2B1” value in the data set with rat recombinant P450 2B1 is “no detectable quantities”. Also, the “Enantiomeric fraction (EF)” value in data set [2] (DEX-microsomes, 5 μM PCB 136, 30 min) is reported as 0.22; in data set [2] (DEX-microsomes, 50 μM PCB 136, 1 min), 0.39; in data set [2] (DEX-microsomes, 50 μM PCB 136, 10 min), 0.33; in data set [2] (PB-microsomes, 50 μM PCB 136, 1 min) it was 0.43. The “Enantiomeric fraction (EF), direction of enrichment” value in data set [2] (setting [9]) and in data set [2] (setting [10]) was less than 0.5 in each case. Besides, in data set [1] (setting [5]), the “Metabolite identified by GC/MS (major/minor)” value was “minor metabolites”. Further, the “Metabolite formation, Percent of ΣOH-PCB” value in data set [1] (setting [6]) was determined as 3%; in data set [1] (microsomes from DEX-treated rats, 50 μM PCB 136, 5 min), 2%; in data set [1] (setting [11]), 1%; in data set [1] (setting [8]), 15%. For the same compound, in data set [1], the “Percent of PCB 136 metabolized to the metabolite” value is 0.1%. Besides, the “Concentration needed to double basal RyR activity (EC2x)” value in data set [3] was 1.60 µM.

Regarding `Oc1cc(Cl)c(Cl)c(-c2c(Cl)ccc(Cl)c2Cl)c1Cl` [5-OH-PCB 136, 2,2',3,3',6,6'-hexachlorobiphenyl-5-ol], the “Enantiomeric fraction (EF), range over time course” value in data set [2] (PB-microsomes) is on record as 0.70-0.72; in data set [2] (VEH-microsomes) it was 0.62-0.75. In data set [2] (VEH-microsomes, 50 μM PCB 136, 1 min), the “Enantiomeric fraction (EF)” value is 0.62. The “Enantiomeric fraction (EF), direction of enrichment” value in data set [2] (setting [9]) and in data set [2] (setting [10]) was more than 0.5 each time. Also, the “Metabolite identified by GC/MS (major/minor)” value in data set [1] (setting [5]) is given as “major metabolite”. Also, the “Metabolite formation, Percent of ΣOH-PCB” value in data set [1] (setting [6]) worked out at 94%; in data set [1] (setting [7]) it was 78%; in data set [1] (setting [11]), 99%; in data set [1] (setting [8]), 83%. Moreover, the “Percent of PCB 136 converted to the metabolite” value in data set [1] (setting [12]) was approximately 2%; in data set [1] (setting [5]) it was “approximately 22%”; in data set [1] (microsomes from VEH-treated rats), approximately 0.4%. Moreover, the “Formation of metabolite relative to microsomes from VEH-treated rats” value in data set [1] (setting [12]) came out at 8 times; in data set [1] (setting [5]), 84 times.

`Clc1ccc(Cl)c(-c2c(Cl)ccc(Cl)c2Cl)c1Cl` [(-)-PCB 136]: in data set [3] (enantiospecific), the “Activity towards RyRs” value is “displays activity”.

Consider `C[C@@H]1C[C@H]2[C@@H]3CCC4=CC(=O)C=C[C@]4(C)[C@@]3(F)[C@@H](O)C[C@]2(C)[C@@]1(O)C(=O)CO` [DEX, dexamethasone], for which the “Increase in BQ activity in hepatic microsomes of treated rats” value in the data set on P450 3A is 84 fold. Further, the “Increase in BROD activity in hepatic microsomes of treated rats” value in the data set with P450 2B enzymes came out at 7 fold.

Consider `CCC1(c2ccccc2)C(=O)NC(=O)NC1=O` [PB, phenobarbital], for which the “Increase in BROD activity in hepatic microsomes of treated rats” value with P450 2B enzymes stood at 94 fold.

Turning to `Clc1ccc(Cl)c(-c2c(Cl)ccc(Cl)c2Cl)c1Cl` [PCB 136, 2,2',3,3',6,6'-hexachlorobiphenyl], the “Enantiomeric fraction (EF)” value is given as 0.35 in data set [2] (PB-microsomes, 5 μM PCB 136, 5 min incubation) and 0.49 in data set [2] (VEH-microsomes, 5 μM PCB 136, 5 min incubation). This compound also registered a solubility in data set [4] of approximately 0.25 µM (≈ 0.0902 µg/mL).
